This is a sample that favours compounds with a hit; in the whole collection about 3.5% have one here.
MrgX1 antag: antagonists of human MrgX1 receptor | Q96LB2 | MRGX1-HEK293 calcium flux, Fluo-4, BAM8-22 antagonism; active compounds read low | B-score at 10 µM | 310,000 compounds, 1.3% hits;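 active = calcium-response B-score plate-corrected more than 3 library SD below zero, starting fluorescence within 5 deviations, no agonist response on first addition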;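 note: peak minus trough fluorescence over baseline after final BAM8-22 challenge near maximal dose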
Target sequence (Q96LB2 whole entry, looked up): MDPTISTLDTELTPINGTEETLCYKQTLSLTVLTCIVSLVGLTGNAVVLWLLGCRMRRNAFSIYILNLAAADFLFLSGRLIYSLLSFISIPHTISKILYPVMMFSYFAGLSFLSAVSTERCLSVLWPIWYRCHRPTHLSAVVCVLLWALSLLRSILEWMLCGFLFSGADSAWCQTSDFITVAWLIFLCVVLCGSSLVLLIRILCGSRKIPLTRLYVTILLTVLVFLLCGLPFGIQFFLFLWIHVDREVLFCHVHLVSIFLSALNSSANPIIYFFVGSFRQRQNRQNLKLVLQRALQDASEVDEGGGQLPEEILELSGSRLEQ
RGS4 inh: human RGS4 inhibition. B-score at 10 µM. HEK293 M3R/RGS4 inducible, Fluo-4 calcium flux; active compounds read high; triggered by carbachol at its EC20. P49798. 310,000 compounds, 0.45% hits;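 active = B-score, a plate-corrected calcium signal, over three deviations above library mean, with baseline fluorescence within five deviations of library mean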;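 note: RGS4 expression induced by doxycycline in cells with stable M3 receptor; B-score is computed from the integrated fluorescence ratio over baseline after carbachol; higher B-score means a larger calcium signal and so more RGS4 inhibition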
Target sequence (P49798 whole entry, looked up): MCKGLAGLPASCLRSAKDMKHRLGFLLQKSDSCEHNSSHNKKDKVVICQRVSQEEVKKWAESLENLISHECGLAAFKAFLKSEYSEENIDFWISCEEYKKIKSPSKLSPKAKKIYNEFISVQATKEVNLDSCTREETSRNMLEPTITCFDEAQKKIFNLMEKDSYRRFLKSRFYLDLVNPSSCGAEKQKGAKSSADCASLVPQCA
MrgX1 allo act: allosterically activates human MrgX1 receptor signaling. Q96LB2. 310,000 compounds, 0.63% hits. AID 588675. MrgX1-HEK293, Fluo-4 calcium flux, FDSS; active compounds read high. B-score at 10 µM;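 active = plate-corrected calcium response at least 3 library SD above typical, normal starting fluorescence, not activating the receptor alone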;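 note: compound read alongside a low EC10 to EC30 dose of BAM8-22 agonist; peak minus trough fluorescence over baseline measured at the second addition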
RGS4 pot: RGS4 potentiation or activation; B-score at 10 µM; HEK293 M3R/inducible RGS4, carbachol calcium flux Fluo4; active compounds read low; 310,000 compounds, 0.92% hits; AID 463111;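 active = B-score of the integrated calcium signal more than 4 SD below the library mean, with starting fluorescence not abnormally high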;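 note: negative B-score means reduced calcium response which marks RGS4 activation or potentiation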
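Material: Inducible-RGS4 HEK293 cells carrying M3 receptor; also added: carbachol at ECmax as muscarinic agonist stimulus; incubation: compound preincubation 20 min at room temperature before agonist; signal: Fluo4-AM (2 µM) calcium-flux fluorescence, kinetic read; measure: integrated calcium ratio converted to B score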
MrgX1 ag: activates human MrgX1 receptor signaling; AID 588627; B-score at 10 µM; Q96LB2; 310,000 compounds, 0.44% hits; MrgX1-HEK293 cells, Fluo-4 calcium fluorescence, agonist mode; active compounds read high;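 active = calcium response B-score plate-corrected fluorescence ratio at least 3 library SD, with starting fluorescence B-score inside 5 SD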
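Assay system: MrgX1-expressing HEK293 cells / Amount: fifteen thousand cells per well / Doses: test compound in the initial addition of three / Timing: cells plated overnight, dye loaded 0.5 h 37 °C, 0.5 h room temperature / Technique: kinetic calcium dye fluorescence, Fluo-4 NW / Control set: positive and negative controls per plate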
MrgX1 PAM conf: reconfirmed allosteric activator of human MrgX1 receptor; shares compounds with MrgX1 allo act; MrgX1-HEK293, Fluo-4 calcium fluorescence, FDSS; activation (ratio percentage), % at 10 µM; 1,200 compounds, 13% hits; AID 602413;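 active = ratio at least 3 SD above the weak peptide control, stable starting fluorescence, no direct agonism earlier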;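 note: compound followed by low BAM8-22 agonist challenge near EC20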
HEK293 Ca flux: counter-screen for MrgX1 antagonists: effect in parental HEK293 cells; shares compounds with MrgX1 antag; Fluo-4 calcium fluorescence, FDSS; fluorescence ratio F(max-min)/F0 at 10 µM; 4,000 compounds, 2% hits;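 active = duplicate-averaged calcium fluorescence ratio at least three times the standard deviation of buffer wells, a nonspecific response in parental cells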
HEK293 Ca counter: counter-screen for MrgX1 allosteric activators: effect in parental HEK293 cells; 4,000 compounds, 0.4% hits; shares compounds with MrgX1 antag; fluorescence ratio F(max-min)/F0 at 10 µM; parental HEK293 calcium flux, Fluo-4 fluorescence ratio; active compounds read high;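 active = calcium fluorescence ratio, averaged over duplicates, at least 3 SD of the buffer-well ratio, meaning a nonspecific response in receptor-free cells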;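 note: untransfected parental HEK293 lacking MrgX1 used as counterscreen for MrgX1 allosteric activators; fluorescence change taken during the second addition on a kinetic imager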
HEK293 Ca cntr2: activity in parental HEK293 cells lacking MrgX1 receptor | shares compounds with MrgX1 antag | Fluo-4 calcium fluorescence (FDSS); active compounds read high | fluorescence ratio F(max-min)/F0 at 10 µM | 4,000 compounds, 8.7% hits | AID 624115;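 active = calcium fluorescence ratio at least three times the spread of buffer wells, meaning a non-specific response in parental cells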
Each line names hits and unclear results; the compound was inactive in the other large screens (follow-up assays come after a bar, where shown).

COc1ccc(Br)cc1/C=N/NC(=O)c1ccc2nc[nH]c2c1	none
CCOC(=O)c1sc(NS(=O)(=O)c2ccccc2Cl)nc1C	MrgX1 allo act 12 | MrgX1 PAM conf inactive | HEK293 Ca flux inactive | HEK293 Ca counter inactive | HEK293 Ca cntr2 inactive
CCOC(=O)c1c(NC(=O)COC(=O)c2ccc(O)cc2)sc(C(=O)NC)c1C	none
COC(=O)C1=CN(Cc2ccccc2)C=C(C(=O)OC)C1c1cc(F)ccc1F	none
Cc1cccc(N2CCN(C(=O)c3cc(C)oc3C)CC2C)c1 (stereo unspecified)	none
O=C(Nc1ccc(C(=O)NC2CCCCC2)cc1)c1cccnc1	MrgX1 allo act 10 | MrgX1 PAM conf inactive | HEK293 Ca flux inactive | HEK293 Ca counter inactive | HEK293 Ca cntr2 inactive
COc1ccc(CNC(=O)Nc2ccc3c(c2)N(C)C(=O)CS3)cc1	none
CCOC(=O)c1sc(NS(=O)(=O)c2ccc(F)cc2)nc1C	MrgX1 allo act 12 | MrgX1 PAM conf inactive | HEK293 Ca flux inactive | HEK293 Ca counter inactive | HEK293 Ca cntr2 inactive
CN(C)CCCNc1ccc(-c2cc(Nc3cccc(Cl)c3)ncn2)cn1	MrgX1 allo act 7.8 | MrgX1 PAM conf inactive | HEK293 Ca flux inactive | HEK293 Ca counter inactive | HEK293 Ca cntr2 inactive
CC12CCC(=O)N1C(C(=O)OCc1c(Cl)cccc1Cl)CS2 (stereo unspecified)	MrgX1 allo act 6.5 | MrgX1 PAM conf inactive | HEK293 Ca flux inactive | HEK293 Ca counter inactive | HEK293 Ca cntr2 inactive
CCN(CC)C(=S)SCc1csc(CC(=O)Nc2ccccc2C)n1	MrgX1 allo act 9.8 | MrgX1 PAM conf inactive | HEK293 Ca flux inactive | HEK293 Ca counter inactive | HEK293 Ca cntr2 inactive
COC(=O)c1sccc1-n1cccc1C(=O)C(=O)N1CCOCC1	none
COc1ccc(NC(=O)CCN2CCOCC2)c(OC)c1	none
COc1ccc(/C=C2\SC(=S)N(CC3CCCO3)C2=O)cc1 (stereo unspecified)	none
CCc1ccc(/C=N/NC(=O)Cc2cccn2C)cc1	MrgX1 allo act 27 | MrgX1 PAM conf 13% | HEK293 Ca flux inactive | HEK293 Ca counter inactive | HEK293 Ca cntr2 inactive
Cc1cc(C(=O)Nc2ccc3c(c2)OCO3)cs1	none
CN1CCN(c2ccc(Cl)cc2NC(=O)C2COc3ccccc3O2)CC1 (stereo unspecified)	MrgX1 allo act 6.5 | MrgX1 PAM conf inactive | HEK293 Ca flux inactive | HEK293 Ca counter inactive | HEK293 Ca cntr2 inactive
O=c1c([N+](=O)[O-])cccn1Cc1cccc(Br)c1	none
CC(=O)Cc1nsc(NC(=O)c2ccc(-c3cccc(Cl)c3)o2)n1	MrgX1 allo act 13 | MrgX1 PAM conf 15% | HEK293 Ca flux inactive | HEK293 Ca counter inactive | HEK293 Ca cntr2 inactive
Cc1ccn2c(=O)c(C(=O)NC3CCCCC3C)c(O)nc2c1 (stereo unspecified)	MrgX1 allo act 9.3 | MrgX1 PAM conf inactive | HEK293 Ca flux inactive | HEK293 Ca counter inactive | HEK293 Ca cntr2 inactive
COc1ccc(-c2csc3nc(-c4cccnc4)nc(Cl)c23)cc1OC	MrgX1 allo act 6.7 | MrgX1 PAM conf 3.9% | HEK293 Ca flux inactive | HEK293 Ca counter inactive | HEK293 Ca cntr2 inactive
Cc1ccc(C)c(NC(=O)CCCCCCCCCCC2COCCO2)c1 (stereo unspecified)	none
O=C(c1cc(C2CC2)on1)N1CCN(c2ccc(F)cc2)CC1	none
O=C(C1CC1)N1CCc2cc(Br)cc(S(=O)(=O)N3CCCCCC3)c21	MrgX1 allo act 11 | MrgX1 PAM conf inactive | HEK293 Ca flux inactive | HEK293 Ca counter inactive | HEK293 Ca cntr2 inactive
Cc1cc(C)c(NC(=O)CNC(=O)COC(=O)C2CCN(c3ccc(C(F)(F)F)cn3)CC2)c(C)c1	MrgX1 allo act 7 | MrgX1 PAM conf inactive | HEK293 Ca flux inactive | HEK293 Ca counter inactive | HEK293 Ca cntr2 inactive

High-throughput results as filed in PubChem.
